Reference: publication PMC7191207 (Heliyon, 2020)
Like-named read-outs stand apart in the source and are kept apart here.

Legend:
[1] = Stability tests of QC samples in pooled human plasma; type: physicochemical; settings: for degradation of QC samples: QC low, medium and high
Summary of the method: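 QC samples (12, 120, 900 ng/mL) spiked into pooled human plasma in triplicate, then held at bench top, in the autosampler, or 1 month at -80 °C. Extraction: diethyl ether liquid-liquid, dried under nitrogen at 37 °C, reconstituted in mobile phase. Analysis: C18 LC-MS/MS with positive ESI MRM (438.3/357.2) against a 1/x2-weighted calibration (5–1000 ng/mL). Accuracy = measured/nominal × 100%.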

[2] = system: albumin; settings: mainly bound to albumin; cited from earlier work
[3] = system: renal cancer patients; settings: renal cancer patients in clinical trials, up; cited from earlier work
[4] = type: in vivo, human; settings: oral 800 mg daily
Summary of the method: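 Plasma from patients on oral 800 mg daily for at least one week, excluding combined TKI therapy; blood centrifuged at 3000 rpm, plasma stored at -20 °C. Free fraction by rapid equilibrium dialysis (8000 Da cut-off) against PBS at 37 °C, 250 rpm, 6 h, in technical duplicates. Quantified by C18 HPLC with positive-ESI MRM, erlotinib internal standard, calibration 5–1000 ng/mL.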

[5] = Calculated hepatic extraction ratio; settings: low (<0.3)

Cc1ccc(Nc2nccc(N(C)c3ccc4c(C)n(C)nc4c3)n2)cc1S(N)(=O)=O [pazopanib, Pazopanib]
degradation of QC samples ([1]; 1 month of storage at -80 °C): No significant degradation | Stability, Accuracy (%) from nominal concentration ([1]; Autosampler: extracted samples stored for 14 h at room temperature, 12 ppb): 96.45% | Stability, Accuracy (%) from nominal concentration ([1]; Autosampler: extracted samples stored for 14 h at room temperature, 120 ppb): 96.56% | Stability, Accuracy (%) from nominal concentration ([1]; Autosampler: extracted samples stored for 14 h at room temperature, 900 ppb): 96.02% | Stability, Accuracy (%) from nominal concentration ([1]; Bench Top: plasma samples stored at room temperature for 8h, 12 ppb): 113.11% | Stability, Accuracy (%) from nominal concentration ([1]; Bench Top: plasma samples stored at room temperature for 8h, 120 ppb): 93.21% | Stability, Accuracy (%) from nominal concentration ([1]; Bench Top: plasma samples stored at room temperature for 8h, 900 ppb): 97.02% | Stability, Accuracy (%) from nominal concentration ([1]; Freeze Thaw: three freeze thaw cycles, 12 ppb): 93.79% | Stability, Accuracy (%) from nominal concentration ([1]; Freeze Thaw: three freeze thaw cycles, 120 ppb): 93.50% | Stability, Accuracy (%) from nominal concentration ([1]; Freeze Thaw: three freeze thaw cycles, 900 ppb): 100.49% | Stability, Accuracy (%) from nominal concentration ([1]; Long Term: stored at -80 °C for 1 month, 12 ppb): 100.58% | Stability, Accuracy (%) from nominal concentration ([1]; Long Term: stored at -80 °C for 1 month, 120 ppb): 113.89% | Stability, Accuracy (%) from nominal concentration ([1]; Long Term: stored at -80 °C for 1 month, 900 ppb): 114.23% | degradation of QC samples ([1]; auto sampler conditions): No significant degradation | degradation of QC samples ([1]; bench top conditions): No significant degradation | degradation of QC samples ([1]; three freeze-thaw cycles): did not result in significant degradation | plasma protein binding [2]: > 99.9% | proportion of patients with increases in serum transaminases and bilirubin [3]: 40–50% | free drug concentration ([4]; 17 patients' plasma samples, mean ± standard deviation): 5.84 ± 3.02 ng/mL | Plasma free drug concentration (Median ± Interquartile range) ([4]; patients with low albumin level (<40 g/L) (n = 7)): 6.49 ± 3.65 ng/mL | Plasma free drug concentration (Median ± Interquartile range) ([4]; patients with normal albumin level (n = 8)): 4.88 ± 2.71 ng/mL | Plasma free drug concentration (Median ± Interquartile range) ([4]; patients with very low albumin level (<30 g/L) (n = 2)): 3.44 ± 1.32 ng/mL | calculated hepatic extraction ratio [5]: 0.00346
